Source: ChEMBL document CHEMBL1142515, “Synthesis and evaluation of structurally constrained quinazolinone derivatives as potent and selective histamine H3 receptor inverse agonists” (J Med Chem, 2008)

Experiments:
[1] = Drug level in Sprague-Dawley rat cerebrospinal fluid at 10 mg/kg, po after 2 hrs; format: ADME, organism-based; set-up: dose 10 mg/kg, route oral; conditions: read-out: Drug uptake
Method in brief: (§1)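 Male SD rats dosed orally at 10 mg/kg. Plasma, brain and CSF concentrations determined 2 h after dosing. Brain/plasma ratio taken from these levels. Mean of n = 3 animals.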

[2] = Cmax in Sprague-Dawley rat at 1 mg/kg, iv and 3 mg/kg, po; format: ADME, organism-based; conditions: in vivo
Method in brief: (§2)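 Male SD rats, male Beagle dogs, male rhesus monkeys given single doses iv (PEG400/EtOH/H2O 50/10/40) or po by gavage (0.5% methylcellulose suspension). Rats 1 mg/kg iv and 3 mg/kg po; dogs and monkeys 0.3 mg/kg iv and 1 mg/kg po. Plasma sampled at multiple times up to 24 h, deproteinized with ethanol plus internal standard. Mean of n = 3 animals/dose.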

[3] = Oral bioavailability in Sprague-Dawley rat at 3 mg/kg; format: ADME, organism-based; conditions: in vivo; method in brief: as §2
[4] = Cmax in rhesus monkey at 0.3 mg/kg, iv and 1 mg/kg, po; format: ADME, organism-based, Macaca mulatta; conditions: in vivo; method in brief: as §2
Mus musculus [5] = test: Ex vivo receptor occupancy of histamine H3 receptor expressed in po dosed MDR1a deficient CF1 mouse plasma assessed by brain occupancy/brain to plasma ratio after 2 hrs; format: functional
Method in brief: (§3)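 Female wild-type and mdr1a (−/−) CF-1 mice given vehicle or compound po (0.1–3 mg/kg) and decapitated at 2 h. Coronal striatal sections (20 μm) incubated 10 min at room temperature with 400 pM tritiated quinazolinone H3 inverse agonist radioligand in sodium phosphate buffer. Nonspecific binding defined with 10 μM R-α-methylhistamine. Sections imaged 6 h by beta-Imager. Brain Occ90 obtained from occupancy versus brain concentration. Plasma Occ90 = brain Occ90/brain-to-plasma ratio.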

[6] = Plasma clearance in Sprague-Dawley rat at 1 mg/kg, iv; format: ADME, organism-based; set-up: dose 1 mg/kg, route intravenous; method in brief: as §2
Rhesus monkey [7] = test: AUC (0 to infinity) in rhesus monkey at 1 mg/kg, po; format: ADME, organism-based, Macaca mulatta, Plasma; set-up: time infinity, dose 1 mg/kg, route oral; conditions: in vivo; method in brief: as §2
Rhesus monkey [8] = test: Oral bioavailability in rhesus monkey at 1 mg/kg; format: ADME, organism-based, Macaca mulatta; conditions: in vivo; method in brief: as §2
Histamine H2 receptor = Histamine H2 receptor (Homo sapiens, UniProt P25021); test: Inhibition of human histamine H2 receptor
Chain of Histamine H2 receptor (P25021 whole entry): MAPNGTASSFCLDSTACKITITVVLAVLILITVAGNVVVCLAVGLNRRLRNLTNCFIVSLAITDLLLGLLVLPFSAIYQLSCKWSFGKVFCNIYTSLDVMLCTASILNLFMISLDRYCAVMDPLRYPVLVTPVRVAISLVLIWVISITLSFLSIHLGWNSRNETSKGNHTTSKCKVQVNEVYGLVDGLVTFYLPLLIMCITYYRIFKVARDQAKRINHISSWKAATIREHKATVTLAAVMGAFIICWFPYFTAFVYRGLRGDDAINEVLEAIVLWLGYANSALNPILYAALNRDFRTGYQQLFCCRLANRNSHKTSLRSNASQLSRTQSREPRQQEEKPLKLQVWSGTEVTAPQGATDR

[9] = Ratio of drug level in brain to plasma in Sprague-Dawley rat at 10 mg/kg, po after 2 hrs; format: ADME, organism-based; set-up: dose 10 mg/kg, route oral; conditions: read-out: BPR; method in brief: as §1
[10] = Plasma concentration in Sprague-Dawley rat at 10 mg/kg, po after 2 hrs; format: ADME, organism-based; set-up: dose 10 mg/kg, route oral; method in brief: as §1
Rattus norvegicus [11] = test: Ex vivo receptor occupancy of histamine H3 receptor in Sprague-Dawley rat assessed as drug level in brain at 1 mg/kg, po after 2 hrs; format: functional
Method in brief: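 Male SD rats given vehicle or 1 mg/kg compound by oral gavage and decapitated at 2 h. Striatal sections (20 μm) incubated 10 min at room temperature with 400 pM tritiated H3 inverse agonist radioligand in sodium phosphate buffer. Nonspecific binding defined with 10 μM R-α-methylhistamine. Beta-Imager exposure 6 h. Drug levels measured by LC-MS/MS.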

Mus musculus [12] = test: Ex vivo receptor occupancy of histamine H3 receptor expressed in po dosed wild type CF1 mouse plasma assessed by brain occupancy/brain to plasma ratio after 2 hrs; format: functional; method in brief: as §3
Rattus norvegicus [13] = test: Increase in tele-methylhistamine level in po dosed Sprague-Dawley rat brain after 2 hrs relative to control; format: functional, organism-based
Method in brief: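 Male SD rats given vehicle (0.5% methylcellulose) or compound po at 1, 3, 10 mg/kg, co-dosed with pargyline ip. Decapitated at 2 h and brains homogenized. tele-Methylhistamine measured by HPLC with fluorometry after solid-phase extraction. Mean ± SE from five experiments. Compared with vehicle by ANOVA with Dunnett's test.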

Histamine H4 receptor = Histamine H4 receptor (Homo sapiens, UniProt Q9H3N8); test: Inhibition of human histamine H4 receptor
Chain of Histamine H4 receptor (Q9H3N8 whole entry): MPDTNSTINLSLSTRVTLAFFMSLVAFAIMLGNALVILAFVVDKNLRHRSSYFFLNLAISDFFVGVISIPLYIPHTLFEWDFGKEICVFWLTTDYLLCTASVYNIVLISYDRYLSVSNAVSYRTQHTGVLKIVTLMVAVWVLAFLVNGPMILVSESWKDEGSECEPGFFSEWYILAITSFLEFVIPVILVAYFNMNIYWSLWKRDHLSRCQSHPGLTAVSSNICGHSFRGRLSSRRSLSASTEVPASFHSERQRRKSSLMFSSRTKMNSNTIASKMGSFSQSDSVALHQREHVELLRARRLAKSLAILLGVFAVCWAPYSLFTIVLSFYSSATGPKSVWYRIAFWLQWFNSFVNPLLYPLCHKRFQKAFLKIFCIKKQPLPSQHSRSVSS

[14] = Plasma clearance in Beagle dog at 0.3 mg/kg, iv; format: ADME, organism-based, Canis lupus familiaris; set-up: dose 0.3 mg/kg, route intravenous; method in brief: as §2
[15] = AUC (0 to infinity) in Beagle dog at 1 mg/kg, po; format: ADME, organism-based, Canis lupus familiaris, Plasma; set-up: time infinity, dose 1 mg/kg, route oral; conditions: Beagle, plasma; method in brief: as §2
[16] = biological target: Voltage-gated inwardly rectifying potassium channel KCNH2 (Homo sapiens, UniProt Q12809); test: Antagonist activity at human ERG in HEK293 cells assessed as inhibition of [35S]N-[(4R)-1'-[(2R)-6-cyano-1,2,3,4-tetrahydro-2-naphthalenyl]-3,4-dihydro-4-hydroxyspiro[2H-1-benzopyran-2,4'-piperidin]-6-yl]methanesulfonamide binding
Chain of Voltage-gated inwardly rectifying potassium channel KCNH2 (Q12809 whole entry): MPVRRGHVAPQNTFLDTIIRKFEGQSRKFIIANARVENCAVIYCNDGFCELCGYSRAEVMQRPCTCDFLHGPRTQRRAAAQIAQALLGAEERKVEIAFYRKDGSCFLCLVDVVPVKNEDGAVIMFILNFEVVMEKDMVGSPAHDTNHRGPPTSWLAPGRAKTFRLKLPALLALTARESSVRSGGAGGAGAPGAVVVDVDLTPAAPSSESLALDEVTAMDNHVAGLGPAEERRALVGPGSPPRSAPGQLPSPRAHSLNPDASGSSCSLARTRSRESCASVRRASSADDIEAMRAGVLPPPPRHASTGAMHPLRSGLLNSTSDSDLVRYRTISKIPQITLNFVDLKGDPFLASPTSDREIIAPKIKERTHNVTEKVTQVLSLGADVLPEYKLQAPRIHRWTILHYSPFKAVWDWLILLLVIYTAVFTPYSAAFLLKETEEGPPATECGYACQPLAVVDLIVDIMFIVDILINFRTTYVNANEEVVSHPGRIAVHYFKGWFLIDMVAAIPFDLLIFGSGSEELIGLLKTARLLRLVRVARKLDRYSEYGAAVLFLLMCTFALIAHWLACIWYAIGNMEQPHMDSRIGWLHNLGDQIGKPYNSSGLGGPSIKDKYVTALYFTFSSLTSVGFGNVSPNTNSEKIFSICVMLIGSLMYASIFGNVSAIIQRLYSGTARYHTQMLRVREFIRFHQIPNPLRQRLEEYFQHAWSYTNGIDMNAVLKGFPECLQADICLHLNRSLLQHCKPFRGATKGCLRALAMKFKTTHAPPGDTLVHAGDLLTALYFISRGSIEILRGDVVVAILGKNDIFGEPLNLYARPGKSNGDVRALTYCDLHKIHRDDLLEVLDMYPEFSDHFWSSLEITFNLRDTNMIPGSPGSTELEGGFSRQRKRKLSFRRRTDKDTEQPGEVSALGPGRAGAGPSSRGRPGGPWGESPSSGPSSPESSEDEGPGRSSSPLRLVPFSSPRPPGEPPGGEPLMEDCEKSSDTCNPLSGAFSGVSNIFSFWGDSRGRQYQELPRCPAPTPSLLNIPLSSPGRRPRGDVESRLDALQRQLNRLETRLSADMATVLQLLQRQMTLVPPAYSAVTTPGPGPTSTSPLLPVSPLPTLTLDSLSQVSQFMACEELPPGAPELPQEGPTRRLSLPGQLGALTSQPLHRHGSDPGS

[17] = Ratio of drug level brain to plasma in wild type mdr1a (+/+) CF1 mouse at 0.3 mg/kg, po after 2 hrs; format: ADME, organism-based; set-up: dose 0.3 mg/kg, route oral; conditions: read-out: BPR
Method in brief: (§4)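 Female mdr1a (+/+) and mdr1a (−/−) CF-1 mice dosed by oral gavage. Terminal blood and whole brain collected 2 h later. Brain homogenized by ultrasonication in 4 volumes water. Plasma and brain deproteinized with ethanol plus internal standard, then measured by LC-MS/MS (positive ESI, MRM). Mean ± SE, n = 3. Brain/plasma ratios calculated from mean values.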

Mus musculus [18] = test: Ex vivo receptor occupancy of histamine H3 receptor expressed in wild type po dosed CF1 mouse brain after 2 hrs; format: functional; method in brief: as §3
Histamine H1 receptor = Histamine H1 receptor (Homo sapiens, UniProt P35367); test: Inhibition of human histamine H1 receptor
Chain of Histamine H1 receptor (P35367 whole entry): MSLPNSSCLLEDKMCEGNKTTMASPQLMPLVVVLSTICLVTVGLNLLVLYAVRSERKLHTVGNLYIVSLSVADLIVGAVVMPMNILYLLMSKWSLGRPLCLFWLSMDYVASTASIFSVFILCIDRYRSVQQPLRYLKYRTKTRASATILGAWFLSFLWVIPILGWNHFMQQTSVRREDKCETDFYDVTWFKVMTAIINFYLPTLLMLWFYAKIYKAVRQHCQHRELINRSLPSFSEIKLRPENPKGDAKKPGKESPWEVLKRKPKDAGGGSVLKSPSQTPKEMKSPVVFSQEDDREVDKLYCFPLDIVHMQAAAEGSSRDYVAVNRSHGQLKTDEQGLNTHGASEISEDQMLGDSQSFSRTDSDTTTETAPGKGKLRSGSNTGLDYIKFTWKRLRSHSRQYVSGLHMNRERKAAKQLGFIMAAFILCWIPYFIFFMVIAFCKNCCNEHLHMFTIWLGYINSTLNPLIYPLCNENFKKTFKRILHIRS

[19] = Ratio of drug level in cerebrospinal fluid to brain in Sprague-Dawley rat at 10 mg/kg, po after 2 hrs; format: ADME, organism-based, CSF/Brain; set-up: dose 10 mg/kg, route oral; conditions: in vivo
Brain [20] = test: Drug level in Sprague-Dawley rat brain at 10 mg/kg, po after 2 hrs; format: ADME, organism-based; set-up: dose 10 mg/kg, route oral; conditions: in vivo; method in brief: as §1
LLC-PK1 [21] = test: Ratio of permeability from apical to basolateral side over basolateral to apical side in pig LLC-PK1 cells expressing human MDR1; format: ADME, cell-based, Sus scrofa
LLC-PK1 [22] = test: Ratio of permeability from apical to basolateral side over basolateral to apical side in pig LLC-PK1 cells expressing mouse MDR1a; format: ADME, cell-based, Sus scrofa
Histamine H3 receptor [23] = biological target: Histamine H3 receptor (Rattus norvegicus, UniProt Q9QYN8); test: Displacement of [3H]N-alpha-methylhistamine from rat recombinant histamine H3 receptor expressed in HEK293 cells; format: cell-based
Chain of Histamine H3 receptor (Rattus norvegicus, UniProt Q9QYN8) (Q9QYN8 whole entry): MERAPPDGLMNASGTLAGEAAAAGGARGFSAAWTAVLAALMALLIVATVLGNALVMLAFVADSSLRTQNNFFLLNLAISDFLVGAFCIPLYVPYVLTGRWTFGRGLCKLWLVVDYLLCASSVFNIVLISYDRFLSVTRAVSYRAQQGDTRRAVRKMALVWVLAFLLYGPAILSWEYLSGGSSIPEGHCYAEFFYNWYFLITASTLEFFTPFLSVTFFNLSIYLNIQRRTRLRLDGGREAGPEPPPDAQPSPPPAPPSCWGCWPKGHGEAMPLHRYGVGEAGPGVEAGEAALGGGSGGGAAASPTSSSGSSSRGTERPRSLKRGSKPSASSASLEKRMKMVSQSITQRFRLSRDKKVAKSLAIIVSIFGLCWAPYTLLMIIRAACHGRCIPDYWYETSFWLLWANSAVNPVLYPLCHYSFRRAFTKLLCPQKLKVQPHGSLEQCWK

[24] = AUC (0 to infinity) in Sprague-Dawley rat at 3 mg/kg, po; format: ADME, organism-based; set-up: time infinity, dose 3 mg/kg, route oral; conditions: plasma; method in brief: as §2
[25] = Ex vivo drug level in mdr1a (-/-) deficient CF1 mouse plasma at 0.3 mg/kg, po after 2 hrs; format: ADME, organism-based; set-up: dose 0.3 mg/kg, route oral; conditions: read-out: Drug uptake; method in brief: as §4
Brain [26] = test: Ex vivo drug level in wild type mdr1a (+/+) CF1 mouse brain at 0.3 mg/kg, po after 2 hrs; format: ADME, organism-based; set-up: dose 0.3 mg/kg, route oral; method in brief: as §4
[27] = Oral bioavailability in Beagle dog at 1 mg/kg; format: ADME, organism-based, Canis lupus familiaris; conditions: Beagle, in vivo; method in brief: as §2
[28] = Ex vivo drug level in wild type mdr1a (+/+) CF1 mouse plasma at 0.3 mg/kg, po after 2 hrs; format: ADME, organism-based; set-up: dose 0.3 mg/kg, route oral; conditions: read-out: Drug uptake; method in brief: as §4
Brain [29] = test: Ex vivo drug level in mdr1a (-/-) deficient CF1 mouse brain at 0.3 mg/kg, po after 2 hrs; format: ADME, organism-based; set-up: dose 0.3 mg/kg, route oral; method in brief: as §4
[30] = Cmax in Beagle dog at 0.3 mg/kg, iv and 1 mg/kg, po; format: ADME, organism-based, Canis lupus familiaris; conditions: in vivo; method in brief: as §2
Histamine H3 receptor [31] = biological target: T1, Histamine H3 receptor (Homo sapiens, UniProt Q9Y5N1); test: Antagonist activity at human cloned histamine H3 receptor expressed in CHO-K1 cells assessed as inhibition of R-alpha-methylhistamine-induced [35S]GTPgammaS binding; format: functional, cell-based
T1 sequence (Q9Y5N1 whole entry): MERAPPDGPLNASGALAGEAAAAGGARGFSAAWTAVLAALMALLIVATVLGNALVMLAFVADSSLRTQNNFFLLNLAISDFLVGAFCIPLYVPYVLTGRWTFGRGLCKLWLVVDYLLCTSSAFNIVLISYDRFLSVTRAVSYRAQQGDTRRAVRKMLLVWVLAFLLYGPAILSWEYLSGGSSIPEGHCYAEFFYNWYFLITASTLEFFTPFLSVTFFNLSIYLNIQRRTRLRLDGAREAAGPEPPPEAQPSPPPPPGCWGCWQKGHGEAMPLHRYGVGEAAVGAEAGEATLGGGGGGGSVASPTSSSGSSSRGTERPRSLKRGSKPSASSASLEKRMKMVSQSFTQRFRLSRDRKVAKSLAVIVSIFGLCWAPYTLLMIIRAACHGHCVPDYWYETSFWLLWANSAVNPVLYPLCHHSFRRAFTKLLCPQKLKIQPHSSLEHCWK

Histamine H3 receptor [32] = biological target: Histamine H3 receptor (Mus musculus, UniProt P58406); test: Displacement of [3H]N-alpha-methylhistamine from mouse recombinant histamine H3 receptor
Chain of Histamine H3 receptor (Mus musculus, UniProt P58406) (P58406 whole entry): as the sequence (Q9QYN8 whole entry) above, with T15A, A286T, A290G, R387H, I389V counted along it

[33] = Ratio of drug level brain to plasma in mdr1a (-/-) deficient CF1 mouse at 0.3 mg/kg, po after 2 hrs; format: ADME, organism-based; set-up: dose 0.3 mg/kg, route oral; conditions: read-out: BPR; method in brief: as §4
Histamine H3 receptor [34] = biological target: T1, Histamine H3 receptor; test: Displacement of [3H]N-alpha-methylhistamine from human recombinant histamine H3 receptor expressed in CHO-K1 cells; format: cell-based

In the case of `Cc1nc2cccc(F)c2c(=O)n1-c1ccc(OC2CCN(C3CCC3)CC2)cc1`, the concentration at 2 h [1] is reported as 950 nM, the Cmax [2] is reported as 1300 nM and the bioavailability [3] is reported as 53%. For the same compound, the Cmax [4] was 380 nM, the Occ90 (Mus musculus [5]) was 30 nM and the clearance [6] was 11 mL/min/kg. The AUC (Rhesus monkey [7]) was 1.7 µM·h, the F (Rhesus monkey [8]) was 37% and the IC50 (Histamine H2 receptor) was > 10000 nM. For the same compound, the Kp at 2 h [9] was 3.2, the concentration at 2 h [10] was 2400 nM and the Activity (Rattus norvegicus [11]) was >90%. For the same compound, the Occ90 (Mus musculus [12]) was 144 nM, the Activity (Rattus norvegicus [13]) was “Dose-dependent effect” and the IC50 (Histamine H4 receptor) was > 10000 nM. The clearance [14] was 44 mL/min/kg, the AUC(0-inf) [15] was 0.05 µM·h and the IC50 [16] was > 10000 nM. For the same compound, the Kp at 2 h [17] was 1.9, the Occ90 (Mus musculus [18]) was 0.28 nmol/g and the IC50 (Histamine H1 receptor) was > 10000 nM. It also gave a Ratio [19] of 0.13, a Drug uptake (Brain [20]) of 7.6 nmol/g and a Ratio (LLC-PK1 [21]) of 1. The Ratio (LLC-PK1 [22]) was 1.8, the Ki (Histamine H3 receptor [23]) was 6 nM and the AUC(0-inf) [24] was 6.2 µM·h. The concentration at 2 h [25] was 28 nM, the Drug uptake (Brain [26]) was 0.062 nmol/g and the bioavailability [27] was 4.8%. For the same compound, the concentration at 2 h [28] was 32 nM, the Drug uptake (Brain [29]) was 0.26 nmol/g and the Cmax [30] was 20 nM. The IC50 (Histamine H3 receptor [31]) was 0.55 nM, the Ki (Histamine H3 receptor [32]) was 8.4 nM and the Kp at 2 h [33] was 9.4. The Ki (Histamine H3 receptor [34]) was 6.8 nM.
